Consider one compound from ChEMBL document CHEMBL4130355, “Development of a series of novel 4-anlinoquinazoline derivatives possessing quinazoline skeleton: Design, synthesis, EGFR kinase inhibitory efficacy, and evaluation of anticancer activities in vitro” (Eur J Med Chem, 2017).

The test system of one test is MCF7. The test can be described thus: Antiproliferative activity against human MCF7 cells after 72 hrs by MTT assay. The format is functional, cell-based. The conditions noted are these: MCF7, 72 h. On the technique in general: Formazan colour is commonly taken as a measure of viable cells.
Test [1] concerns HepG2. In words: Antiproliferative activity against human HepG2 cells at 0.1 uM after 72 hrs by MTT assay realtive to control. The format is functional. The essentials: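 MTT assay in triplicate wells. Cells (2 × 10^3/well) were attached 24 h, then treated at 0.1, 1, 10, 50 or 100 µM for 24, 48 or 72 h. MTT added for 4 h, SDS solubilisation, absorbance at 570/650 nm. Inhibition = 1 − (OD treated − blank)/(OD control − blank). Reported as mean ± SD of three independent experiments.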

The subject of another test is A549. The test can be described thus: Antiproliferative activity against human A549 cells after 24 hrs by MTT assay. Format: functional, cell-based. The conditions noted are these: A549, 24 h. In a few lines:
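MTT read-out. Cells seeded at 2 × 10^3/well, attached 24 h at 37 °C in 5% CO2, then exposed to 0.1–100 µM for 24, 48 or 72 h. MTT for 4 h, formazan dissolved in 10% SDS/NH4Cl for 10 h, absorbance at 570 nm corrected at 650 nm. % inhibition computed against untreated and blank wells. IC50 is the mean of at least three independent experiments.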

The subject of test [2] is HepG2. In words: Cell cycle arrest in human HepG2 assessed as accumulation at G2/M phase at 2.5 uM after 48 hrs by propidium iodide-staining based flow cytometry (reference value: 9.13%). The format is functional. The essentials:
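HepG2 cells at 5.0 × 10^5/well were grown 24 h, then treated at 0, 2.5, 5.0 or 10.0 µM for 48 h alongside medium-only wells. Cells fixed in 70% ice-cold ethanol for ≥24 h, treated with RNase A at 37 °C for 30 min, then stained with propidium iodide for 30 min at 4 °C in the dark. DNA content read by flow cytometry. Average of at least three experiments.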

Test [3] relates to HepG2. The test can be described thus: Induction of apoptosis in human HepG2 cells assessed as viable cells at 5 uM after 48 hrs by Annexin V-FITC/propidium iodide double staining-based flow cytometry (reference value: 86.4%). Format: functional. The conditions noted are these: HepG2, 48 h, read-out: Activity.
The test system of test [4] is HepG2. The test can be described thus: Induction of apoptosis in human HepG2 cells assessed as late apoptotic cells at 2.5 uM after 48 hrs by Annexin V-FITC/propidium iodide double staining-based flow cytometry (reference value: 4.3%). The format is functional. In general terms: Flow cytometry measures light scatter and fluorescence of single cells or particles in a stream.

In test [5] the test system is HepG2. The test can be described thus: Induction of mitochondrial membrane potential loss in human HepG2 cells assessed as mitochondrial membrane potential levels at 20 uM after 48 hrs by rhodamine-123 dye based FACS analysis (reference value: 90.4%). Format: functional.
Test [6] relates to HepG2. In words: Induction of apoptosis in human HepG2 cells assessed as intracellular free Ca2+ levels at 2.5 uM after 48 hrs by FL1 channel/FACS analysis (reference value: 14.2%). Format: functional. The essentials:
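HepG2 seeded at 5.0 × 10^5 cells/mL, 24 h at 37 °C in 5% CO2, then treated 48 h (2.5–20 µM). Harvested cells were washed in ice-cold PBS and loaded with 4 µM Fluo-3/AM for 30 min. After trypsinizing, they were washed twice and resuspended in HEPES, and fluorescence was measured in the FL-1 channel by flow cytometry. Values are averages of at least three independent experiments.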

In test [7] the test system is HepG2. The test can be described thus: Induction of apoptosis in human HepG2 cells assessed as caspase-3 activity at 10 uM after 48 hrs by colorimetric assay relative to control. Format: functional. In a few lines:
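After 48 h treatment, HepG2 were rinsed in ice-cold PBS and lysed 1–1.5 h on ice in buffer with 1% DTT. Lysate was spun at 10,000×g for 1 min at 4 °C; supernatant protein was measured by Bradford. Supernatant was mixed with 2× reaction buffer (1% DTT) plus caspase-3 chromogenic peptide substrate, held 4 h at 37 °C, and read at 405 nm.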

Test [8] addresses Epidermal growth factor receptor (Homo sapiens, UniProt P00533). The conditions noted are these: HEK293, at 10 µM.

Chain of Epidermal growth factor receptor (P00533 whole entry): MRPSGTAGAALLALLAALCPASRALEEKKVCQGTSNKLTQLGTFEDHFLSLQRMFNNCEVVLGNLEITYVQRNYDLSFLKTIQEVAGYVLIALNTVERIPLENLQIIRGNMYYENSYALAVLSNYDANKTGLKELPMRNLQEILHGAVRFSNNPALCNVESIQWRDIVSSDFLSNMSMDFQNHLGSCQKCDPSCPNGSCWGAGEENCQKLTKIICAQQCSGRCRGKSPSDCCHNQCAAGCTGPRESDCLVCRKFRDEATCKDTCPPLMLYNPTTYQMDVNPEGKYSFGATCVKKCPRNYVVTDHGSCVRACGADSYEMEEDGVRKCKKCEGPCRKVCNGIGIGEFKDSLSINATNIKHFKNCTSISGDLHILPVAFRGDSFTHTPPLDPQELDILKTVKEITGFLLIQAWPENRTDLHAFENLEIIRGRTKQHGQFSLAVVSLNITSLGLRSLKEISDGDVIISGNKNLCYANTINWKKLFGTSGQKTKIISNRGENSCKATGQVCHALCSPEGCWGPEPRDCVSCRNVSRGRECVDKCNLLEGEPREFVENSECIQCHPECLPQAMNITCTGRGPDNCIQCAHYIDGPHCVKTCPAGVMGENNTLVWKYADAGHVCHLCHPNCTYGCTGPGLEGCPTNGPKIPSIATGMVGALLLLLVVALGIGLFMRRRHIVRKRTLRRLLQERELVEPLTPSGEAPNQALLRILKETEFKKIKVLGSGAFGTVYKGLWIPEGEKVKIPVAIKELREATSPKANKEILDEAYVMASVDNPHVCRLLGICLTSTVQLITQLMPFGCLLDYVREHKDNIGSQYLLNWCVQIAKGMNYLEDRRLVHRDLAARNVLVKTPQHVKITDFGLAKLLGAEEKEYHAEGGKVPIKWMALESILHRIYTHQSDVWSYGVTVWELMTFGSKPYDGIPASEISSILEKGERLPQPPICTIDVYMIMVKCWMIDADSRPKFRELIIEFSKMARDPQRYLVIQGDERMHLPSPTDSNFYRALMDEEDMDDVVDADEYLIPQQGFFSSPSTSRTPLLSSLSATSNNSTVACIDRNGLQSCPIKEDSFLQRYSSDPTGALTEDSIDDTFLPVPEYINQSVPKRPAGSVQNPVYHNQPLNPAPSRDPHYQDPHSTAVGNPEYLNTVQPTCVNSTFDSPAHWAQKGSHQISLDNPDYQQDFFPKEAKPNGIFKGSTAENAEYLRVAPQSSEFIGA

With `COc1cc2c(Nc3ccc(C#N)cc3)ncnc2cc1OCCCN1CCC(c2ccccc2)CC1`, the IC50 was 9.8 µM with MCF7 and 15 µM in the test with A549. Besides, the Activity is 7.4% in the test on HepG2 [1]; 10.49% with HepG2 [2]; 3.8% in the test on HepG2 [4]; 55.9% in the test on HepG2 [5]; 41.7% in the test on HepG2 [6]; 198% with HepG2 [7]. Besides, the viability at 5 µM in the test with HepG2 [3] was found to be 17.3%. In addition, the inhibition in test [8] is 99.1%.

For orientation: IC50 means the concentration needed to halve the response being measured. Low readings indicate greater potency in that assay, high ones weaker potency in that assay. As a reminder, the inhibition is the drop in the measured response relative to a control, in per cent. Lower therefore signals little suppression.
